18 compounds from ChEMBL document CHEMBL1140866, “New pyrazoline bearing 4(3H)-quinazolinone inhibitors of monoamine oxidase: synthesis, biological evaluation, and structural determinants of MAO-A and MAO-B selectivity” (Bioorg Med Chem, 2009) can be followed below.

The structures appear in SMILES notation.

Data set [1] concerns Mus musculus. Kind of data set: Anxiolytic activity in albino mouse assessed as time spent on closed arm at 100 mg/kg, ip by plus-maze test. In kind it is functional. Also noted: unit not given here. The following applies: route intraperitoneal. The gist of the method:
(§1)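 Mice given compounds i.p. at 100 mg/kg in DMSO/water (1:4), about 0.1 mL, 1 h before testing; controls got 0.1 mL vehicle; n = 7–8. Housed eight per cage, 20 ± 2 °C, 12 h light/dark. Each animal did the plus-maze first, then forced swim.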

Data set [2] concerns the target T1, Amine oxidase [flavin-containing] B (Rattus norvegicus, UniProt P19643).
T1 sequence (P19643 whole entry): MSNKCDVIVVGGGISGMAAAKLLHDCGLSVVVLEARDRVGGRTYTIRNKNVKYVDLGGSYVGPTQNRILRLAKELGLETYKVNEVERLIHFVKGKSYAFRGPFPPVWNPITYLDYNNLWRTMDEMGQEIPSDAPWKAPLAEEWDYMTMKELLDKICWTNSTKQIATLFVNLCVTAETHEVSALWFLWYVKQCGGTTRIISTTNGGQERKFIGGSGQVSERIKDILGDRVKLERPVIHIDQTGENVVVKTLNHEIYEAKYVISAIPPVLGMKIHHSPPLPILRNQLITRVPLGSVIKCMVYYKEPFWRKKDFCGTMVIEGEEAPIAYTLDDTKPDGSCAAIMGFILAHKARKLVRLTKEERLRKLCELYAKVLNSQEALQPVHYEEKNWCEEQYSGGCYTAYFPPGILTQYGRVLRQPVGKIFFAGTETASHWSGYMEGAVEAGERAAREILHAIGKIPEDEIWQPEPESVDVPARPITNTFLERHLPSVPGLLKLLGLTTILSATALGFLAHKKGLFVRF
The data set is described as follows: Inhibition of MAO-B in rat liver homogenate after 60 mins by Lineweaver-Burke plot. In kind it is tissue-based. The conditions noted are these: for Activity: rat, 1 h, TDE = time-dependent effect.

The test system of data set [3] is Mus musculus. Kind of data set: Antidepressant activity in albino mouse assessed as immobility time at 100 mg/kg, ip by forced swim test. In kind it is functional. The following applies: route intraperitoneal. The gist of the method: as §1
Data set [4] deals with Mus musculus. The data set is described as follows: Anxiolytic activity in albino mouse assessed as total number of entries into arms at 100 mg/kg, ip by plus-maze test. In kind it is functional. The conditions noted are these: route intraperitoneal. The procedure, abridged:
as §1

The target in data set [5] is T2, Amine oxidase [flavin-containing] A (Rattus norvegicus, UniProt P21396).
T2 sequence (P21396 whole entry): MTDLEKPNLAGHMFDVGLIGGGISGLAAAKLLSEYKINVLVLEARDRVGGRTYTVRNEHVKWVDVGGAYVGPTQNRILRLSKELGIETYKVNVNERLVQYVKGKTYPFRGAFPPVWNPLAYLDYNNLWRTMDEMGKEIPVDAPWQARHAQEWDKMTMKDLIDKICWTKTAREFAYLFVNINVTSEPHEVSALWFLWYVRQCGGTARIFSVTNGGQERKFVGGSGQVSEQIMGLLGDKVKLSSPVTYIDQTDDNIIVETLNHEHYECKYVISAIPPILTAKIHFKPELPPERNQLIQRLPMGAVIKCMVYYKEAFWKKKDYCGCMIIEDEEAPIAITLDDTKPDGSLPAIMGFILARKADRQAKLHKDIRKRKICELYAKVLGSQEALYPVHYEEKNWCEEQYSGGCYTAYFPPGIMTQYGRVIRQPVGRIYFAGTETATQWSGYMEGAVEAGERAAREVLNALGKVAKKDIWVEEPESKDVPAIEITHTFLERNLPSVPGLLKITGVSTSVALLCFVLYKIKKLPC
Kind of data set: Inhibition of MAO-A in rat liver homogenate after 60 mins by residual activity plot. It is filed as tissue-based.

The target of data set [6] is T1, Amine oxidase [flavin-containing] B. Kind of data set: Inhibition of MAO-B in rat liver homogenate after 60 mins by residual activity plot. It is filed as tissue-based.
Data set [7] concerns the target T2, Amine oxidase [flavin-containing] A. The data set is described as follows: Inhibition of MAO-A in rat liver homogenate after 60 mins by Lineweaver-Burke plot. In kind it is tissue-based. The following applies: for Activity: rat, 1 h, TDE = time-dependent effect.

With `Cn1c(N/N=C(/C=C/c2cccc(Cl)c2)c2ccccc2)nc2ccccc2c1=O`, the Activity with Mus musculus [1] is 246.87; in data set [2], “tde”; in the data set on Mus musculus [3], 54.57%; in data set [7] it was “tde”. Moreover, the inhibition constant (Ki) (usually a measure of affinity in units of concentration, obtained from inhibition or displacement) in data set [2] turned out to be 0.16 µM; in data set [7] it was 5.1 µM. Also, the arm entries with Mus musculus [4] turned out to be 3.15 entries. In addition, the 50% inhibitory concentration (IC50) (usually the concentration needed to halve the response being measured) in data set [5] turned out to be 468 µM; in data set [6] it was 1.15 µM.
On to `Cn1c(N/N=C(/C=C/c2ccco2)c2ccc(Cl)cc2)nc2ccccc2c1=O`, for which the Activity was 219.5 in the data set with Mus musculus [1], “tde” in data set [2], 67.88% with Mus musculus [3] and “tde” in data set [7]. Moreover, the Ki in data set [2] turned out to be 125 µM; in data set [7], 80.1 µM. Also, the arm entries in the data set with Mus musculus [4] worked out at 6.75 entries. Further, the IC50 came to 31.6 µM in data set [5] and 400 µM in data set [6].
As to `COc1ccc(C(/C=C/c2ccco2)=N\Nc2nc3ccccc3c(=O)n2C)cc1`, the Activity in the data set with Mus musculus [1] was 237.25; in data set [2], “tde”; with Mus musculus [3], 80.38%; in data set [7], “tde”. The inhibition constant Ki in data set [2] is 90.5 µM; in data set [7], 70.3 µM. Moreover, the arm entries in the data set on Mus musculus [4] amounted to 4.63 entries. Moreover, the figures for the IC50 in data set [5] and in data set [6] were 34.2 µM and 419 µM, respectively.
For the compound `Cc1ccc(/C=C/C(=N/Nc2nc3ccccc3c(=O)n2C)c2ccccc2)cc1`, the Activity was 216.12 in the data set on Mus musculus [1], “tde” in data set [2], 79.25% with Mus musculus [3] and “tde” in data set [7]. Further, the Ki in data set [2] turned out to be 64.6 µM; in data set [7] it was 30.2 µM. In addition, the arm entries in the data set with Mus musculus [4] worked out at 6.37 entries. Moreover, the half-inhibitory concentration (IC50) in data set [5] came out at 30.5 µM; in data set [6], 470 µM.
Consider `Cc1ccc(C2=NN(c3nc4ccccc4c(=O)n3C)C(c3cccs3)C2)cc1` (centres undefined), for which the Activity was 188.14 with Mus musculus [1], “tde” in data set [2], 74.14% in the data set with Mus musculus [3] and “tde” in data set [7]. In addition, the Ki is 90.7 µM in data set [2] and 130 µM in data set [7]. For the same compound, the arm entries in the data set with Mus musculus [4] came out at 5.14 entries. The 50% inhibitory concentration (IC50) worked out at 415 µM in data set [5] and 70.8 µM in data set [6].
In the case of `CCOc1ccc(/C=C/C(=N/Nc2nc3ccccc3c(=O)n2C)c2ccccc2)cc1`, the Activity in the data set with Mus musculus [1] was 218.88; in data set [2] it was “tde”; in the data set with Mus musculus [3] it was 90.23%; in data set [7] it was “tde”. Besides, the Ki in data set [2] was 30.6 µM; in data set [7], 80.1 µM. Besides, the arm entries with Mus musculus [4] was 5.75 entries. In addition, the values for the IC50 in data set [5] and in data set [6] were 29 µM and 429 µM, respectively.
Take `COc1ccc(/C=C/C(=N/Nc2nc3ccccc3c(=O)n2C)c2ccccc2)cc1`: the Activity with Mus musculus [1] is 225.38; in data set [2], “tde”; with Mus musculus [3], 86.75%; in data set [7] it was “tde”. For the same compound, the results for the inhibitory constant (Ki) in data set [2] and in data set [7] were 10.6 µM and 1.15 µM, respectively. In addition, in the data set on Mus musculus [4], the arm entries was found to be 4.5 entries. Also, the half-maximal inhibitory concentration (IC50) in data set [5] amounted to 9.05 µM; in data set [6] it was 399 µM.
In the case of `COc1ccc(/C=C/C(=N/Nc2nc3ccccc3c(=O)n2C)c2ccccc2)cc1OC`, the Activity in the data set on Mus musculus [1] was 209.63; in data set [2], “tde”; in the data set on Mus musculus [3], 130.57%; in data set [7], “tde”. In addition, the inhibitory constant (Ki) in data set [2] amounted to 65.1 µM; in data set [7] it was 90.7 µM. Also, the arm entries in the data set with Mus musculus [4] stood at 5.63 entries. Moreover, the half-inhibitory concentration (IC50) in data set [5] worked out at 68 µM; in data set [6], 470 µM.
Turning to `Cn1c(=S)[nH]c2ccccc2c1=O`, the values for the Ki in data set [2] and in data set [7] were 78.3 µM and 30.2 µM, respectively. Moreover, the Activity result in data set [2] and in data set [7] was “tde” in each case. In addition, the half-maximal inhibitory concentration (IC50) was determined as 3.42 µM in data set [5] and 120 µM in data set [6].
`Cc1ccc(C(/C=C/c2cccs2)=N\Nc2nc3ccccc3c(=O)n2C)cc1`: the Activity in the data set on Mus musculus [1] was 204.71; in data set [2], “tde”; in the data set with Mus musculus [3], 65.57%; in data set [7], “tde”. The Ki in data set [2] is 188 µM; in data set [7], 190 µM. Also, the arm entries in the data set on Mus musculus [4] was 5.57 entries. Moreover, the IC50 in data set [5] was 33.2 µM; in data set [6], 419 µM.
Consider `Cn1c(N/N=C(/C=C/c2cccs2)c2ccc(Cl)cc2)nc2ccccc2c1=O`, for which the Activity is recorded as 162.17 in the data set with Mus musculus [1], “tde” in data set [2], 50.39% in the data set on Mus musculus [3] and “tde” in data set [7]. Besides, the Ki in data set [2] was 69.1 µM; in data set [7], 28.2 µM. Besides, the arm entries in the data set on Mus musculus [4] was 8.5 entries. Besides, the IC50 in data set [5] was found to be 28 µM; in data set [6], 416 µM.
For the compound `COc1ccc(C(/C=C/c2cccs2)=N\Nc2nc3ccccc3c(=O)n2C)cc1`, the Activity is reported as 206.29 with Mus musculus [1], “tde” in data set [2], 49.29% in the data set with Mus musculus [3] and “tde” in data set [7]. The inhibitory constant (Ki) came out at 184 µM in data set [2] and 185 µM in data set [7]. Besides, in the data set on Mus musculus [4], the arm entries came out at 8 entries. Moreover, the IC50 was determined as 27.2 µM in data set [5] and 299 µM in data set [6].
For `Cn1c(NN)nc2ccccc2c1=O`, the Ki in data set [2] came out at 18.6 µM; in data set [7], 25.2 µM. Besides, the Activity entry in data set [2] and in data set [7] was “tde” in each case. Also, the IC50 came out at 37.4 µM in data set [5] and 21.2 µM in data set [6].
Consider `Cc1ccc(C(/C=C/c2ccco2)=N\Nc2nc3ccccc3c(=O)n2C)cc1`, for which the Activity with Mus musculus [1] was 238.67; in data set [2] it was “tde”; in the data set with Mus musculus [3] it was 82.43%; in data set [7], “tde”. Also, the figures for the Ki in data set [2] and in data set [7] were 179 µM and 181 µM, respectively. Besides, in the data set with Mus musculus [4], the arm entries came out at 5.14 entries. Besides, the concentration for half-maximal inhibition (IC50) in data set [5] worked out at 90.8 µM; in data set [6], 320 µM.
As to `Cn1c(N/N=C(/C=C/c2ccccc2)c2ccccc2)nc2ccccc2c1=O`, the Activity in the data set on Mus musculus [1] is listed as 191; in data set [2], “tde”; with Mus musculus [3], 55.43%; in data set [7] it was “tde”. The Ki was 70.5 µM in data set [2] and 34.2 µM in data set [7]. The arm entries in the data set with Mus musculus [4] was found to be 5.37 entries. The IC50 was 35.1 µM in data set [5] and 415 µM in data set [6].
As for `Cn1c(N/N=C(/C=C/c2ccc(Br)cc2)c2ccccc2)nc2ccccc2c1=O`, the Activity with Mus musculus [1] was 218.71; in data set [2], “tde”; in the data set on Mus musculus [3], 65.57%; in data set [7] it was “tde”. The Ki amounted to 69.6 µM in data set [2] and 40.3 µM in data set [7]. Besides, the arm entries with Mus musculus [4] is 3.87 entries. In addition, the IC50 stood at 30.5 µM in data set [5] and 487 µM in data set [6].
In the case of `Cn1c(N/N=C(/C=C/c2ccc(Cl)cc2)c2ccccc2)nc2ccccc2c1=O`, the Activity in the data set on Mus musculus [1] is 284.2; in data set [2] it was “tde”; in the data set with Mus musculus [3] it was 125.86%; in data set [7], “tde”. The inhibition constant (Ki) in data set [2] was 7.8 µM; in data set [7], 1.05 µM. Besides, the arm entries in the data set with Mus musculus [4] came out at 2.51 entries. Moreover, the 50% inhibitory concentration (IC50) in data set [5] turned out to be 3.56 µM; in data set [6], 378 µM.
Turning to `C#CCN(C)Cc1ccccc1` [PARGYLINE], the figures for the Ki in data set [2] and in data set [7] were 3.36 µM and 8.5 µM, respectively.
